Results reported in ChEMBL document CHEMBL1156453, “Cellular characterization of a novel focal adhesion kinase inhibitor” (J Biol Chem, 2007).
Calls of active or inactive are those of the source. No cut-off for these calls is given here.

Tests used:
[1] = biological target: Mast/stem cell growth factor receptor Kit (Homo sapiens) (UniProt P10721); assay: Inhibition of c-kit at 1 uM
[2] = biological target: Tyrosine-protein kinase Lck (Homo sapiens) (UniProt P06239); assay: Inhibition of LCK at 1 uM
[3] = biological target: Mitogen-activated protein kinase 1 (Homo sapiens) (UniProt P28482); assay: Inhibition of human MAPK1 at 1 uM
Outline: (§1)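 Recombinant kinases were screened in a commercial profiling panel with the compound at a single concentration of 1 μM. The read-out is percent inhibition of each enzyme's kinase activity.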

[4] = biological target: Dual specificity mitogen-activated protein kinase kinase 1 (Homo sapiens) (UniProt Q02750); assay: Inhibition of human MEK1 at 1 uM
[5] = Inhibition of MKK at 1 uM; outline: as §1
[6] = biological target: Dual specificity mitogen-activated protein kinase kinase 6 (Homo sapiens) (UniProt P52564); assay: Inhibition of MKK6 at 1 uM
[7] = biological target: Platelet-derived growth factor receptor beta (Homo sapiens) (UniProt P09619); assay: Inhibition of PDGFRbeta at 1 uM
[8] = biological target: Ribosomal protein S6 kinase beta-1 (Homo sapiens) (UniProt P23443); assay: Inhibition of human P70S6K at 1 uM
[9] = biological target: Phosphatidylinositol 4,5-bisphosphate 3-kinase catalytic subunit gamma isoform (Homo sapiens) (UniProt P48736); assay: Inhibition of human PI3-Kgamma at 1 uM
Homo sapiens [10] = species on record: Homo sapiens; assay: Inhibition of human PKA at 1 uM; outline: as §1
Homo sapiens [11] = species on record: Homo sapiens; assay: Inhibition of human PKBalpha at 1 uM; outline: as §1
[12] = biological target: Protein kinase C alpha type (Homo sapiens) (UniProt P17252); assay: Inhibition of human PKCalpha at 1 uM
[13] = Inhibition of cell migration of rat REF52 cells assessed as reduction in rate of movement of cell into wound at 10 uM by wound healing assay in presence of 10% serum; assay type: functional; set-up: scale not given: the % may be the effect or the level left
[14] = biological target: Cyclin-dependent kinase 1/cyclin B1 (Homo sapiens, UniProt P06493); assay: Inhibition of human CDK1/cyclinB; assay type: protein-complex assay
[15] = biological target: Cyclin-dependent kinase 7 (Homo sapiens, UniProt P50613); assay: Inhibition of human CDK7/cyclinH/MAT1
[16] = biological target: Glycogen synthase kinase-3 beta (Homo sapiens, UniProt P49841); assay: Inhibition of human GSK3-beta
NIH3T3 [17] = assay: Inhibition of focal adhesion turnover in wounded mouse NIH3T3 cells expressing GFP-paxillin assessed as average adhesion life-time at 10 uM by TIRF microscopy; assay type: functional
[18] = biological target: Paxillin (Rattus norvegicus) (UniProt Q66H76); assay: Induction of paxillin organization loss in focal adhesion in rat REF52 cells at 3 uM after 1 hr by immunostaining; assay type: cell-based
Outline: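 REF52 cells held in suspension 30 min to 1 h without serum with inhibitor, then plated on 5 μg/ml fibronectin-coated coverslips for 60 min with inhibitor still present. Cells fixed in 4% paraformaldehyde, permeabilized with Triton X-100 and immunostained for paxillin and phospho-FAK Tyr397. Imaged by fluorescence microscopy, 60× objective.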

Focal adhesion kinase 1 [19] = biological target: T1, Focal adhesion kinase 1 (Homo sapiens, UniProt Q05397); assay: Inhibition of FAK Tyr397 phosphorylation in human A431 cells by ELISA
Focal adhesion kinase 1 [20] = biological target: T1, Focal adhesion kinase 1; assay: Inhibition of FAK Tyr397 phosphorylation in human PC3 cells after 60 mins by Western blot analysis
Focal adhesion kinase 1 [21] = biological target: T1, Focal adhesion kinase 1; assay: Inhibition of FAK Tyr397 phosphorylation in human SKOV3 cells after 60 mins by Western blot analysis
Focal adhesion kinase 1 [22] = biological target: T1, Focal adhesion kinase 1; assay: Inhibition of FAK Tyr397 phosphorylation in human L3.6pl cells after 60 mins by Western blot analysis
Focal adhesion kinase 1 [23] = biological target: T1, Focal adhesion kinase 1; assay: Inhibition of FAK Tyr397 phosphorylation in human FG cells after 60 mins by Western blot analysis
[24] = Inhibition of FAK Tyr397 phosphorylation in dog MDCK cells after 60 mins by Western blot analysis; assay type: cell-based; details: Canis lupus familiaris, 1 h
Outline: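 MDCK cells treated with increasing inhibitor concentrations, 60 min, as for REF52. Whole-cell lysates immunoblotted for phospho-FAK Tyr397 and total FAK. Phospho-signal normalized to total FAK, and IC50 derived from the concentration series.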

Fibroblast = assay: Inhibition of cell growth in […] fibroblast at 10 uM; assay type: functional, cell-based
[25] = biological target: Paxillin (Rattus norvegicus) (UniProt Q66H76); assay: Decrease in Paxillin Try31 phosphorylation in rat REF52 cells; assay type: cell-based
Outline: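 REF52 cells exposed to 1 μm inhibitor for the indicated times, then lysed in CH buffer containing phosphatase and protease inhibitors. Whole-cell lysates resolved by SDS-PAGE and immunoblotted with anti-phospho-Tyr31 paxillin and anti-paxillin.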

MDCK = assay: Induction of apoptosis in attached dog MDCK cells assessed as histone accumulation after 16 hrs by ELISA; assay type: functional, cell-based; details: Canis lupus familiaris
Outline: (§2)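 Attached cells in serum-containing medium treated with inhibitor at the indicated concentrations, 24 h for REF52 and PC3, 16 h for MDCK, then lysed. Free histones in lysates measured by cell death detection ELISA, in duplicate. Untreated adherent cells were the negative control. Cells suspended 16–24 h in serum-free medium were the positive control. One of three experiments shown.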

REF52 = assay: Induction of apoptosis in attached rat REF52 cells assessed as histone accumulation after 24 hrs by ELISA; assay type: functional, cell-based; outline: as §2
PC-3 [26] = assay: Induction of apoptosis in attached human PC3 cells assessed as histone accumulation after 24 hrs by ELISA; assay type: functional, cell-based; outline: as §2
NIH3T3 [27] = assay: Inhibition of focal adhesion turnover in wounded mouse NIH3T3 cells expressing GFP-paxillin assessed as decrease in rate of disassembly by TIRF microscopy; assay type: functional, cell-based
PC-3 [28] = assay: Cell number in human PC3 cells at 1 uM after 3 days as % of control; details: PC-3, 72 h
[29] = Cell number in rat REF52 cells at 1 uM after 3 days as % of control; details: REF52, 72 h
PC-3 [30] = assay: Cell number in human PC3 cells at 10 uM after 3 days as % of control; details: PC-3, 72 h
[31] = Cell number in rat REF52 cells at 10 uM after 3 days as % of control; details: REF52, 72 h
PC-3 [32] = assay: Induction of apoptosis in human PC3 cells attached in serum containing medium assessed as histone accumulation after 24 hrs by ELISA

T1 sequence (Q05397 whole entry): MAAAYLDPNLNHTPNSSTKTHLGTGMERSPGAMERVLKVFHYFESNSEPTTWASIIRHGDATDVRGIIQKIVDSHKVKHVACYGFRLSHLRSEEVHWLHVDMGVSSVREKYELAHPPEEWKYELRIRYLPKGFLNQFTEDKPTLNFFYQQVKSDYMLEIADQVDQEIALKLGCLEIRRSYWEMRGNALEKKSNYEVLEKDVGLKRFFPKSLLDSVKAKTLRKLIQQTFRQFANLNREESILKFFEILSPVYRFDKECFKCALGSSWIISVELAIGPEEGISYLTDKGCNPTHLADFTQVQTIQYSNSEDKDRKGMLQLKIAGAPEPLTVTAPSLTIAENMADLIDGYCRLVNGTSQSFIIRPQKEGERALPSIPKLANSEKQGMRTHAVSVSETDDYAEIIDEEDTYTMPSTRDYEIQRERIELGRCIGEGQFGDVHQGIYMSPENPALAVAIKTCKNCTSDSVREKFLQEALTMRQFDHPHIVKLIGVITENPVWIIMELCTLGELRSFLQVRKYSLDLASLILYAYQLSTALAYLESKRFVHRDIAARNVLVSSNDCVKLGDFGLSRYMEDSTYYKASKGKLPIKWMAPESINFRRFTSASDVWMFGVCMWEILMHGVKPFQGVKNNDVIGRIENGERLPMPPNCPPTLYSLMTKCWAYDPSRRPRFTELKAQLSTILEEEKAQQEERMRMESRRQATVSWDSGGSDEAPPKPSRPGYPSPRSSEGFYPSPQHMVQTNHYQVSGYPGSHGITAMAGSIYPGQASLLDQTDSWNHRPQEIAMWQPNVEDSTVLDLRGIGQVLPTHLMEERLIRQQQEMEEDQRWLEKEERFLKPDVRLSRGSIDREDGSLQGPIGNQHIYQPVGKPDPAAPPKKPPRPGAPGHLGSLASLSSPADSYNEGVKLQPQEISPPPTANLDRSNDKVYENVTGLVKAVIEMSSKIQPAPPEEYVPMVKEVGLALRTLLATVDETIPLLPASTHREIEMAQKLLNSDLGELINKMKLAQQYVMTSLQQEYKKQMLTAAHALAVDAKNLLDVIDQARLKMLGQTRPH
Paxillin (Rattus norvegicus), sequence (Q66H76 whole entry): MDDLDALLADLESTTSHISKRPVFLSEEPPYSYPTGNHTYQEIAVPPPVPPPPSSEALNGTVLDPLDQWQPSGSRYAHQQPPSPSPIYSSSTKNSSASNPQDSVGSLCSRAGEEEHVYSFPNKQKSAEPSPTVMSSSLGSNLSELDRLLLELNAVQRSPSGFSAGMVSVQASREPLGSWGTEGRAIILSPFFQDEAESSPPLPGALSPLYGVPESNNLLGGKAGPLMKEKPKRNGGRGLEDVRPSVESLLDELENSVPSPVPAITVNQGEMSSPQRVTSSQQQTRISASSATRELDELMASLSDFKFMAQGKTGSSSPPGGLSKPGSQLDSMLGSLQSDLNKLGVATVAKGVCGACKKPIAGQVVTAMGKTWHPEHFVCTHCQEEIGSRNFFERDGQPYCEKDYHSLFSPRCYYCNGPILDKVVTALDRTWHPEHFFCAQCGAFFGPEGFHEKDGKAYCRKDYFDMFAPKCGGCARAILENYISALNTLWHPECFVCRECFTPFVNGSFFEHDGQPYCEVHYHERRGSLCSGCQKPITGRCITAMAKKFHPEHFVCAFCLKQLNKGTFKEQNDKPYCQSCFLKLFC
Dual specificity mitogen-activated protein kinase kinase 6 (Homo sapiens), sequence (P52564 whole entry): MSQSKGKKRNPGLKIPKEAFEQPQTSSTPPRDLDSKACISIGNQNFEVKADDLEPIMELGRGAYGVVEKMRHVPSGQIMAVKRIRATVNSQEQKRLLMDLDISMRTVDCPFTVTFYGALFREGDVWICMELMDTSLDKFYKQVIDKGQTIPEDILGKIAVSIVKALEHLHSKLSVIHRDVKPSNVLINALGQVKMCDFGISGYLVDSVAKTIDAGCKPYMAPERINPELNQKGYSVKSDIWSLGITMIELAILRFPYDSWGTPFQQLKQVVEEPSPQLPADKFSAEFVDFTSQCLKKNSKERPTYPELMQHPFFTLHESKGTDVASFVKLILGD
Dual specificity mitogen-activated protein kinase kinase 1 (Homo sapiens), sequence (Q02750 whole entry): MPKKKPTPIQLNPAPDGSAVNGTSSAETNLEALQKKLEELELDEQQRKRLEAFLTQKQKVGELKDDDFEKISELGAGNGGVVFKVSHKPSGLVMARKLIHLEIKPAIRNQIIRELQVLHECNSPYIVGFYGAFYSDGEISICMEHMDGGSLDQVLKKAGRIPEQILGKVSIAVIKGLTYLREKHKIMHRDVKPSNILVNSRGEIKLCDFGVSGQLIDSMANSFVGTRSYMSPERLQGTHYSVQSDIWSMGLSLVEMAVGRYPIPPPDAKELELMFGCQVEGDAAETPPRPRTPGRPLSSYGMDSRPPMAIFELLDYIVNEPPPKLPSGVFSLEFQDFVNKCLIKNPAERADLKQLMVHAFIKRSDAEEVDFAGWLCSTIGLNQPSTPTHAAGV
Ribosomal protein S6 kinase beta-1 (Homo sapiens), sequence (P23443 whole entry, looked up, canonical isoform): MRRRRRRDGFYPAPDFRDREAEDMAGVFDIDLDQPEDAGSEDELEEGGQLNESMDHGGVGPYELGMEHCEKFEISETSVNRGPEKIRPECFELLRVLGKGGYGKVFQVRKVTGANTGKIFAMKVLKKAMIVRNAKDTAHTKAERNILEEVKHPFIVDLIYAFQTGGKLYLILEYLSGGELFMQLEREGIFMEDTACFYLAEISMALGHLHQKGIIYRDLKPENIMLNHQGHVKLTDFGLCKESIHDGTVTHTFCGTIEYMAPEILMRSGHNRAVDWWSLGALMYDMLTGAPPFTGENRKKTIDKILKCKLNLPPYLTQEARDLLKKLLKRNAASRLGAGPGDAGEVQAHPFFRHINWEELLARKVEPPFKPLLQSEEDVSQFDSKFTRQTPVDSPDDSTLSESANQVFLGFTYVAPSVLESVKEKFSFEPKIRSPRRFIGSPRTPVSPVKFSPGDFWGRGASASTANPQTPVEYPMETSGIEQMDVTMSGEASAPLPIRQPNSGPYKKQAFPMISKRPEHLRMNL
Platelet-derived growth factor receptor beta (Homo sapiens), sequence (P09619 whole entry): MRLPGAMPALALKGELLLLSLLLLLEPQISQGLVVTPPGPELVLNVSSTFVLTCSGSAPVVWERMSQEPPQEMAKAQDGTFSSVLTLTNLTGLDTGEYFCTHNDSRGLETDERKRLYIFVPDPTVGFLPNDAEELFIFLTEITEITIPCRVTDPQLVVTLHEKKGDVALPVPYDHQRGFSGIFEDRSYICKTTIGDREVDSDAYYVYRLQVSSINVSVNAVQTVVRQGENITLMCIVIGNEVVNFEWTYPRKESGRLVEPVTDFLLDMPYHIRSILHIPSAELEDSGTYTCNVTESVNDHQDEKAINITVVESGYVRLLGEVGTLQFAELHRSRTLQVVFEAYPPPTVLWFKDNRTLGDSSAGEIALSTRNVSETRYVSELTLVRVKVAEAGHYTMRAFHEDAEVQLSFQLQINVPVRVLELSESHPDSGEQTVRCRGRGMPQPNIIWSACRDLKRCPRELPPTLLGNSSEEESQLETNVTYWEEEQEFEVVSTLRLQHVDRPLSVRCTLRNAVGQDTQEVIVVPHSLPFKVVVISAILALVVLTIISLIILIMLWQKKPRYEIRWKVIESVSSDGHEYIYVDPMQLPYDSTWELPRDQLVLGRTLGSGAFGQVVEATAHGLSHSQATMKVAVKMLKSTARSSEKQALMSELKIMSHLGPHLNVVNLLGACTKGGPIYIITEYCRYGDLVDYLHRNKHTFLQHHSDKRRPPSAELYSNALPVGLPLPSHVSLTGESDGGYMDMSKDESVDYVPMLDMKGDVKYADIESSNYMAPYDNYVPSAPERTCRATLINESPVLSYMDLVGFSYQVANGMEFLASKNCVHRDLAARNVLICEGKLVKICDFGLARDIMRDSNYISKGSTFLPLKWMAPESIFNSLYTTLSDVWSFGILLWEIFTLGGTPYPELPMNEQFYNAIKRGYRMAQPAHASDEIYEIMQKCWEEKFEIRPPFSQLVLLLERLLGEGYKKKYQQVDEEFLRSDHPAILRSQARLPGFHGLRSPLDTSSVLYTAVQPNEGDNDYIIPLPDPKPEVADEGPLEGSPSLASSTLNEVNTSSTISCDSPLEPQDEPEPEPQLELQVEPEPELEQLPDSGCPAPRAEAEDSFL
Cyclin-dependent kinase 7, sequence (P50613 whole entry): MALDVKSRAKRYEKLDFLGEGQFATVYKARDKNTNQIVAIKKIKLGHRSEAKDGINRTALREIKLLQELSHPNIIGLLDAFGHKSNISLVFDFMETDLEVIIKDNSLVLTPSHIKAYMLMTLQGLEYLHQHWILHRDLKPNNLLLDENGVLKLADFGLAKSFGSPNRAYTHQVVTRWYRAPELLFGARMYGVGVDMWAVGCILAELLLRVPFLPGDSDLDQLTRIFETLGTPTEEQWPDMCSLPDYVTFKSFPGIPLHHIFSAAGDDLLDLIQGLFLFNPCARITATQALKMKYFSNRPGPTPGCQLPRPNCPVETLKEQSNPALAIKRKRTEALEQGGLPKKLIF

What does the source list for `CS(=O)(=O)c1cccc(CNc2nc(Nc3ccc4c(c3)CCC(=O)N4)ncc2C(F)(F)F)c1`?
inhibition [1]: 25%; inhibition [2]: 0%; inhibition [3]: 48%; inhibition [4]: 20%; inhibition [5]: 48%; inhibition [6]: 16%; inhibition [7]: 2%; inhibition [8]: 31%; inhibition [9]: 0%; inhibition (Homo sapiens [10]): 0%; inhibition (Homo sapiens [11]): 13%; inhibition [12]: 12%; Activity [13]: 60%; IC50 [14]: 0.486 µM; IC50 [15]: 0.197 µM; IC50 [16]: > 1 µM; Time (NIH3T3 [17]): 42 min; Activity [18]: Active; IC50 (Focal adhesion kinase 1 [19]): 0.011 µM; IC50 (Focal adhesion kinase 1 [20]): 0.1 µM; IC50 (Focal adhesion kinase 1 [21]): 0.05 µM; IC50 (Focal adhesion kinase 1 [22]): 0.3 µM; IC50 (Focal adhesion kinase 1 [23]): 0.03 µM; IC50 [24]: 0.5 µM; Activity (Fibroblast): Active; Activity [25]: Dose-dependent effect; Activity (MDCK): inactive; Activity (REF52): inactive; Activity (PC-3 [26]): inactive; Activity (NIH3T3 [27]): Active; level, % of control at 1 µM (PC-3 [28]): 109%; level, % of control at 1 µM [29]: 141%; level, % of control at 10 µM (PC-3 [30]): 17%; level, % of control at 10 µM [31]: 7%; Activity (PC-3 [32]): inactive
